Blank lines part the entries; values can stand above or below the molecule they belong to.
Legend:
fungal IPC synthase = conditions: in words; cited from earlier work
[1] = molecular target: the F158Y and A240C mutations (Aur1-Kei1 mutant complexes); assay: MST
[2] = molecular target: His-tagged Aur1-Kei1 complex with Aur1 H157Y (S. cerevisiae) (UniProt P36107); assay: MST
[3] = molecular target: His-tagged S. cerevisiae IPC synthase complex (Aur1-Kei1), wild type (S. cerevisiae) (UniProt P36107); assay: MST
[4] = test system: unpurified membrane-embedded IPC synthase; conditions: cited from earlier work
Aur1-Kei1 complex = assay: Thermal shift assay; type: binding, Saccharomyces cerevisiae; conditions: 10 µM PI or 10 µM C6-ceramide, 1 h at 4 °C, 5% DMSO; compared to the control
In short: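 nanoDSF on 0.1 mg/mL purified complex in 25 mM HEPES pH 7.5, 150 mM NaCl, 0.01% LMNG. Protein was held 1 h at 4 °C with final 10 µM PI or 10 µM C6-ceramide in 5% DMSO. Intrinsic fluorescence at 330 and 350 nm was read from 35 to 95 °C at […]. Tm was taken from the first-derivative peak of Em350/Em330, averaged over three measurements.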

cryo-EM structure = molecular target: the molecule itself; assay: cryo-EM structure
[5] = molecular target: the molecule itself; assay: SEC + cross-linking + native gel or EMSA

Molecule: CCCCCCCCCC[C@H](C)[C@@H](O)[C@@H](C)/C=C(C)/C=C(\C)C(=O)[C@H](C)/C=C(\C)C(=O)O[C@H](CO)[C@@H](O)[C@H](O)C(=O)O [khafrefungin]
inhibition of fungal IPC synthase (fungal IPC synthase): effective inhibitors of fungal IPC synthase

Molecule: C=C1/C=C(\C)[C@H](CC)CC(=O)[C@H](C)C(=O)[C@@](O)(CO)C/C(OC)=C/[C@@H](C)C1 [rustmicin]
inhibition of fungal IPC synthase (fungal IPC synthase): effective inhibitors of fungal IPC synthase

fold weakening of the binding affinity against the WT complex [1]: 1.5 to 2 fold
fold reduction in binding affinity against the WT complex [2]: 30 fold
Kd [3]: 57.7 nM
Molecule: Aureobasidin A (peptide)

Molecule: ceramide
kinetic value for ceramide [4]: 3 µM
effect on protein stability (Aur1-Kei1 complex): did not enhance protein stability

B1: S. cerevisiae Aur1, catalytic subunit of IPC synthase (enzyme)
chain: MANPFSRWFLSERPPNCHVADLETSLDPHQTLLKVQKYKPALSDWVHYIFLGSIMLFVFITNPAPWIFKILFYCFLGTLFIIPATSQFFFNALPILTWVALYFTSSYFPDDRRPPITVKVLPAVETILYGDNLSDILATSTNSFLDILAWLPYGLFHFGAPFVVAAILFVFGPPTVLQGYAFAFGYMNLFGVIMQNVFPAAPPWYKILYGLQSANYDMHGSPGGLARIDKLLGINMYTTAFSNSSVIFGAFPSLHSGCATMEALFFCYCFPKLKPLFIAYVCWLWWSTMYLTHHYFVDLMAGSVLSYVIFQYTKYTHLPIVDTSLFCRWSYTSIEKYDISKSDPLAADSNDIESVPLSNLELDFDLNMTDEPSVSPSLFDGSTSVSRSSATSITSLGVKRA
modifications: two major bands likely correspond to the glycosylated and non-glycosylated forms (sites not given)
stoichiometry N (cryo-EM structure): 2

B2: S. cerevisiae IPC synthase complex (Aur1-Kei1 complex), wild type (complex)
chain 1: MANPFSRWFLSERPPNCHVADLETSLDPHQTLLKVQKYKPALSDWVHYIFLGSIMLFVFITNPAPWIFKILFYCFLGTLFIIPATSQFFFNALPILTWVALYFTSSYFPDDRRPPITVKVLPAVETILYGDNLSDILATSTNSFLDILAWLPYGLFHFGAPFVVAAILFVFGPPTVLQGYAFAFGYMNLFGVIMQNVFPAAPPWYKILYGLQSANYDMHGSPGGLARIDKLLGINMYTTAFSNSSVIFGAFPSLHSGCATMEALFFCYCFPKLKPLFIAYVCWLWWSTMYLTHHYFVDLMAGSVLSYVIFQYTKYTHLPIVDTSLFCRWSYTSIEKYDISKSDPLAADSNDIESVPLSNLELDFDLNMTDEPSVSPSLFDGSTSVSRSSATSITSLGVKRA
chain 2: MRSSLLTLPKSFLGFMPLYLAVEIVLGISILNKCSGAYGILALFTGHPLDFMQWIAYLWSVFTLIVFSQGLYLIHKPNLLVFSQICVLYTIDTISTCFFTLWFTTQWFTLEDTANIDGNNALQSNPISTGKLTERGIDISKQSATESYEYTMTILITLVSLIFRFYFNFILASFVQELLHHPKYLVDRDDVEQNLKNKPIWKRLWAKSQKGCYKLCKNLLE
modifications: two major bands likely correspond to the glycosylated and non-glycosylated forms (sites not given)
stoichiometry N [5]: 2

— publication PMC12122681 (Nature Communications, 2025)
